Assay results gathered from unrelated publications.
Lines come from different studies, so protocols differ.
NPY1R: Neuropeptide Y receptor type 1 (NPY1R, Homo sapiens, UniProt P25929)
TAOK1: Serine/threonine-protein kinase TAO1 (TAOK1, Homo sapiens, UniProt Q7L7X3)

SMILES	target	assay	system	conditions	endpoint	result
COc1ccc2oc(-c3ccc4nc(N)oc4c3)c/c(=N\c3ccccc3NC(=O)CCN)c2c1	Cyclin-dependent kinase 6, with cyclin D3 (CDK6, Homo sapiens, UniProt Q00534)	binding		1 µM	remaining binding	98%
Cc1cc(F)cc2c(CCC(=O)N[C@@H]3C(=O)NC[C@H]3O)c(-c3ccc(F)cc3)[nH]c12	NPY1R	cell-free assay		10 µM	inhibition	1%
Cc1cc(O)c(-c2ccc([C@@H](C)CN(C)C)cc2)c2c1[nH]c(=O)c1sccc12	Wee1-like protein kinase (WEE1, Homo sapiens, UniProt P30291)	enzyme activity, inhibitor		0.1 µM	inhibition	7.11%
N#Cc1ccc(NC(=O)Nc2ccccc2)cc1	SRSF protein kinase 3 (SRPK3, Homo sapiens, UniProt Q9UPE1)	cell-free assay, competition with immobilised ligand		25 µM	remaining binding	9.7%
NC/C(=C\F)COc1cccc(Cn2c(=S)[nH]c(=O)c3[nH]cnc32)c1	NPY1R	ligand displacement, radioligand		10 µM	inhibition	< 50%
C[C@]1(O)CCCN(c2nc(Nc3ccc(S(=O)(=O)N[C@H]4CC[C@H](CN5CCN(c6ccc(C7CCC(=O)NC7=O)cc6F)CC5)CC4)cc3F)ncc2C(F)(F)F)C1 (some centres unmarked)	TAOK1	binding, competition with immobilised ligand		1 µM	remaining binding	63%
CC(=O)N[C@@H](CCCNC(=N)N)C(=O)N[C@H]1CSSC[C@@H](C(N)=O)NC(=O)[C@H](Cc2c[nH]c3ccccc23)NC(=O)[C@H](CCCNC(=N)N)NC(=O)[C@@H](Cc2ccccc2)NC(=O)[C@H](Cc2c[nH]cn2)NC(=O)[C@@H](C)NC1=O	Melanocortin receptor 3 (MC3R, Homo sapiens, UniProt P41968)	cAMP, agonist	CHO-K1		Emax	88%
CCN1/C(=C/C(C)=O)Sc2ccc(F)cc21	Adenosine receptor A3 (ADORA3, Homo sapiens, UniProt P0DMS8)	ligand displacement, radioligand		10 µM	inhibition	12.4%
Cc1cc2c(C(N)=O)c(N)n(-c3c(C)ccc(O)c3C)c2nc1C	Serine/threonine-protein kinase B-raf (BRAF, Homo sapiens, UniProt P15056)	enzyme activity, inhibitor, ADP detection		0.3704 µM	inhibition	84%
C1=C/COCc2cc(ccc2OCCN2CCCC2)Nc2nccc(n2)-c2cccc(c2)COC/1	Protein kinase C delta type (PRKCD, Homo sapiens, UniProt Q05655)	binding		0.1 µM	remaining binding	100%
CCCC[C@H](NC(C)=O)C(=O)N[C@@H](C)C(=O)N[C@@H](Cc1c[nH]cn1)C(=O)N[C@@H](Cc1ccccc1)C(=O)N[C@@H](CCCNC(=N)N)C(=O)N[C@H](Cc1c[nH]c2ccccc12)C(=O)N[C@@H](CC(=O)O)C(=O)N[C@@H](CCCNC(=N)N)C(=O)N[C@@H](Cc1ccccc1)C(=O)N[C@@H](C(=O)N1CCC[C@@H]1C(N)=O)C(C)C	Melanocyte-stimulating hormone receptor (MC1R, Homo sapiens, UniProt Q01726)	cAMP, agonist			Emax	100%
CCCCC(=O)Nc1ccc(-c2ccc3ncn(CCC)c(=O)c3c2)cn1	Proto-oncogene tyrosine-protein kinase ROS (ROS1, Homo sapiens, UniProt P08922)	binding, competition with immobilised ligand		0.5 µM	remaining binding	89%
CNS(=O)(=O)c1ccc(Nc2ncc(C(F)(F)F)c(N3CCC[C@](C)(O)C3)n2)c(C)c1	TAOK1	binding, competition with immobilised ligand		1 µM	remaining binding	5.3%
C#Cc1cc(-c2cc(Nc3nc(N[C@@H](C)c4ccc(F)cn4)ncc3Cl)n[nH]2)ccc1C=O	Ribosomal protein S6 kinase alpha-2 (RPS6KA2, Homo sapiens, UniProt Q15349)	enzyme activity, inhibitor		0.2 µM	inhibition	39%
